In ChEMBL document CHEMBL4513216, “Probing the Open Global Health Chemical Diversity Library for Multistage-Active Starting Points for Next-Generation Antimalarials” (ACS Infect Dis, 2020):

Assay: Toxicity liver stage against HepG2, at 10uM
Format: cell-based
Design: test concentration 10 uM, cell line HepG2-A16-CD81EGFP
Settings: human, HepG2-A16-CD81EGFP cells; read-out: INHIBITION
Procedure, shortened: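 Uninfected HepG2-A16-CD81EGFP cells, 3 × 10^3 per well, 1536-well, plated on prespotted compound at 10 μM final, parasite-free screening media added to match infected plates; puromycin 10 μM positive, DMSO 0.5% negative; run in parallel with 48 h PbLuc assay at 37 °C, 5% CO2; viability by CellTiter-Glo luminescence, normalized to controls.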

Point of comparison: `CCc1ccc(-n2nnc(C(=O)O)c2-c2ccncc2)cc1`, cytotoxicity at 10 µM 3.02%. Against it:
- Cc1ccc(CN(C)C(=O)c2scnc2C)cc1 — lower, -6.8%
- COc1ccc(C(=O)C2CCCN(c3cc(C#N)ccn3)C2)cc1OC (centres undefined) — lower, -0.312%
- Cc1cc(C)n(CC2CCCN2Cc2cccc(C#N)c2)n1 (centres undefined) — higher, 11.2%
- COCCN1C(=O)[C@@H]2CC[C@H]1CN(C(=O)COc1ccc(F)c(Cl)c1)C2 — lower, -0.447%
- Cc1cnccc1-c1cnn(CCNC(=O)c2ccccn2)c1C1CC1 — higher, 56.3%
- CNc1nc(C(=O)N2CCCC(COc3ccc(F)cc3)C2)cs1 (centres undefined) — higher, 8.35%
- CC(NCc1ccc(F)cc1)c1ccc2[nH]c(=O)[nH]c2c1 (centres undefined) — lower, -9.93%
- CS(=O)(=O)N1CCC(NC(=O)COc2ccc(Cl)c(Cl)c2)CC1 — lower, -6.46%
- Cc1nc(C(C)C)sc1C(=O)N1CCN(C2CN3CCC2CC3)CC1 (centres undefined) — higher, 3.79%
- O=C(NCCNc1cnccn1)N1CCN(Cc2cccnc2)CC1 — higher, 4.07%
- CCN1CCC2(CCN(c3ncccn3)CC2)C1=O — lower, 1.26%
- CCOC1CCC2(CCN(C(=O)c3c[nH]cn3)CC2)c2ccccc21 (centres undefined) — higher, 7.5%
- COCCN1CCCc2sc(C(=O)Nc3ccc(C)nc3)nc21 — higher, 5.92%
- Cc1nc(N2CCN(C(=O)c3ccccc3)CC2)cc(-n2ccnc2)n1 — lower, 0.0237%
- Cc1ncoc1C(=O)N1CCn2c(COCC3CC3)cnc2C1C (centres undefined) — lower, -1.67%
- COc1cccc(OCC(=O)N(C)c2cccnc2)c1 — lower, -2.66%
- Cc1ccc(-c2ccnc(NC(C)c3ncc[nH]3)n2)c(C)n1 (centres undefined) — higher, 3.29%
- Cc1nc2ccc(C(=O)N3C[C@@H](O)[C@H](N4CCOCC4)C3)cc2[nH]1 — lower, -5.81%
- Cc1cc(C)n(CC(C)CNC(=O)NCc2c(C)cc(C)[nH]c2=O)n1 (centres undefined) — lower, -7.86%
- COc1ccc(COCC(O)CN2CCC(c3ccn[nH]3)CC2)cc1 (centres undefined) — lower, -0.975%
- Cc1ccc(N2CCCN(C(=O)c3n[nH]c4c3CCC4)CC2)nn1 — higher, 3.81%
- CCN1CCC(CNc2nccc(C)n2)(N(C)C)CC1 — lower, -0.51%
- Cc1ccccc1-c1noc(-c2ccc(NCC3COCCO3)nc2)n1 (centres undefined) — higher, 3.41%
- CCCOc1cc(C)ccc1NC(=O)N(C)Cc1cnn(C)c1 — lower, -11.1%
- CN1CCOC(CNC(=O)CCCc2ccccc2)C1 (centres undefined) — lower, -0.95%
- O=C(NCC1CC1)C1CCC2(CCN(C(=O)c3ccoc3)CC2)O1 (centres undefined) — higher, 4.97%
- CCc1nc(CN(C(C)=O)C2CCN(Cc3cnc(C)cn3)C2)no1 (centres undefined) — lower, -4.51%
- CSc1ccc(C)c(C(=O)N2CCCC(n3cncn3)C2)c1 (centres undefined) — lower, -13.1%
- Cn1cncc1CN1CC[C@](C)(O)[C@@H](Oc2cccc(F)c2)C1 — lower, -8.49%
- O=C1CC2(CCN(CC3CC3)C2)CN1c1cccnc1 (centres undefined) — lower, -1.18%
- CC(C)(C)NC(=O)N1CCCn2nc(C(=O)Nc3ccccc3)cc2C1 — higher, 8.88%
- Cc1cc(C)nc(C2CCN(C(=O)c3c(C)noc3C)C2)n1 (centres undefined) — lower, -4.34%
- Cc1cccc(CN2C[C@@H]3CN(C(=O)c4ccco4)C[C@@H]3C2=O)c1 — lower, -3.72%
- NC(=O)C1CN(c2ccc(F)cc2)CCN1 (centres undefined) — lower, -4.98%
- NS(=O)(=O)c1cnn(CCC(=O)N(C2CCCCC2)C2CC2)c1 — lower, -0.157%
- O=C1CC(CNc2cncc(Cl)n2)c2ccccc2N1 (centres undefined) — lower, -0.99%
- CCc1n[nH]c(C2CN(C(=O)c3cc(C(N)=O)cs3)CCO2)n1 (centres undefined) — lower, -17.5%
- Cc1n[nH]c(C)c1CCN(C)C(=O)C(c1cccnc1)N1CCOCC1 (centres undefined) — lower, -0.593%
- CN(CCC(N)=O)Cc1cc(Br)cs1 — lower, -0.711%
- CNc1[nH]nc(N)c1NC(=O)c1ccccc1 — higher, 9.96%
- CC(C)c1ccc(S(=O)(=O)NC2(CC(N)=O)CCC2)cc1 — lower, -2.77%
- CC(C)CC(NC(=O)CSc1ccc(F)c(Cl)c1)C(=O)O (centres undefined) — lower, -46%
- O=C(CCn1ncc2c(Cl)cccc21)NCCCn1cccn1 — higher, 6.25%
- CCC(NC(N)=O)c1ccccc1OCC(=O)N1CCCC1 (centres undefined) — lower, -8.29%
- Cc1nc(CCCNC(=O)c2coc(CN3CCOCC3)c2)sc1C — lower, -2.11%
- CC(C)Cn1cncc1CNC(=O)c1cccc(-n2cnnc2)c1 — lower, -5.54%
- CCC[C@H]1CN(c2cncc(C(=O)N3CCCCC3)n2)C[C@@H]1N(C)C — lower, -11.2%
- C=C1c2ccccc2C(=O)N1CCC(=O)N1CCNC(=O)C1 — lower, -4.12%
- Cc1cc(CN(C2CC2)C(C)C(C)C)on1 (centres undefined) — lower, -0.212%
- COc1ccc(C)cc1C1(CNc2cn[nH]c(=O)c2Cl)CCOCC1 — lower, -6.65%
- O=C(O)C1CN(Cc2cccc(-c3ccccn3)c2)CCO1 (centres undefined) — lower, -10.5%
- Cc1cccc(-c2nccn2-c2cccc(CC(=O)O)c2)n1 — higher, 4.55%
- O=C([C@H]1COC[C@H]2CN(CC3CCC3)C[C@H]21)N1CCOCC1 — higher, 17.3%
- CCNC(=O)c1nc2c(s1)CCCN2S(C)(=O)=O — lower, -12.6%
- Cc1noc([C@H]2CC[C@@H]3[C@@H](CCN3S(C)(=O)=O)O2)n1 — lower, -19.3%
- CS(=O)(=O)NC[C@H]1OC[C@H]2CN(CCc3ccccc3)CC[C@H]21 — lower, -3.53%
- O=C(CCn1ccccc1=O)Nc1ccc(I)cc1 — higher, 7.27%
- O=C(N[C@@H]1CC[C@@H](N2CCCC2)[C@@H]1O)c1cc2ccccc2[nH]1 — lower, -4.92%
- CCC1CCCCN1Cc1ncc(C(C)(C)C)o1 (centres undefined) — lower, -3.48%
- COCc1cc(CN(C)C(=O)c2c[nH]nc2-c2cccc(F)c2)n[nH]1 — lower, 0.445%
- CO[C@H]1COCCN(C(=O)c2ccc(C#N)cc2)C1 — higher, 4.94%
- Cc1ccc(CN(CCCn2ccnc2)Cc2c(F)cccc2F)s1 — lower, 2.76%
- CCN1CCC(NC(=O)Cc2csc(C(C)(C)C)n2)CC1 — lower, -16.3%
- CC(C)(C)c1noc(-c2ccnc(-n3cnc(C(=O)O)c3)c2)n1 — higher, 5.41%
- CCN1CCC(CNC(=O)Nc2cccnc2OC)CC1 — lower, -0.523%
- CCc1nc(CNC(=O)C2CCC(=O)N(Cc3ccccc3F)C2)no1 (centres undefined) — lower, -1.88%
- N#Cc1cccc(C(=O)N2CCc3c(COCC4CC4)cncc3C2)c1 — higher, 8.25%
- O=C(CC1CC1)NC1CCc2c(ccc(=O)n2CC2CC2)C1 (centres undefined) — higher, 6.34%
- CNCC(=O)N1CC(c2cc(Nc3nc(C)cs3)nc(C)n2)C1 — lower, -21.2%
- COC(=O)CNC(=O)C1(N(C)Cc2ccccc2)Cc2ccccc2C1 — higher, 3.82%
- CC(Cc1c(F)cccc1F)NC(=O)CN(CC(N)=O)C(C)C (centres undefined) — lower, -10.5%
- CCCC(=O)N(CCCN1CCOCC1)c1nc2c(F)cccc2s1 — lower, -10.7%
- CC(C)NC(=O)c1ccc2c(c1)nc1n2CCN(Cc2ccccc2)C1 — higher, 6.61%
- O=C(NC[C@H]1C[C@@H]2CCN1C[C@@H]2CN1CCOCC1)Nc1ccccc1 — higher, 5.96%
- O=C(CCn1c(=O)oc2ccccc21)NCC(O)c1ccccc1 (centres undefined) — lower, -15.6%
- COCC(=O)N1C[C@H]2CN(Cc3cccc(F)c3)C(=O)[C@H]2C1 — lower, -83.5%
- c1ccc(CNC[C@H]2COCc3nc4cccnc4n32)cc1 — lower, -1.84%
- CC(=O)N1CCCN(C(C(=O)O)c2cccc(C)c2C)CC1 (centres undefined) — lower, -2.75%
- CCOC(=O)CCN(Cc1cccnc1)C(=O)c1cc(Cl)c[nH]1 — lower, -1.24%
- CN(C)c1ccc(C(=O)N2CCCN(Cc3cnn(C)c3)CC2)nn1 — lower, -5.28%
- COCC(=O)N1CCC2(CC1)COC(COCc1ccccn1)C2 (centres undefined) — lower, -128%
- Cc1ncc(C(=O)N2CCC(N3CCc4ccccc4C3)CC2)c(O)n1 — lower, -0.745%
- Cc1cc(CN2CCN(C(C)C)C(CCO)C2)[nH]n1 (centres undefined) — higher, 4.86%
- COCC(C)N1CCc2onc(-c3ccc(F)c(F)c3)c2C1 (centres undefined) — lower, -4.31%
- CC(=O)N1CCC2(CC1)CCN(C(=O)c1cccc(C(F)(F)F)c1)C2 — lower, -74.5%
- COc1cccc(CNC(=O)CC2CSc3ncc(C)c(=O)n32)c1 (centres undefined) — higher, 10.4%
- CCOCCN1CCN(Cc2nnc(C3CC3)o2)CC1 — lower, 1.95%
- Cc1ccc(CN2CCCC3(CCCCN3S(C)(=O)=O)C2)s1 (centres undefined) — lower, -115%
- CNC(=O)C1(N(C)CCc2ccccc2)Cc2ccccc2C1 — higher, 11.5%
- Cc1cc(N2CCCN(C(=O)Cc3cc(F)cc(F)c3)CC2)ccn1 — lower, -6.7%
- CCc1ccc(C(COC)NC(=O)c2ccc(O)nc2)o1 (centres undefined) — higher, 3.06%
- Cc1cc(C(=O)N2CC[C@H](OCC3CC3)[C@@H]2Cc2cccnc2)no1 — lower, -6.44%
- CCn1ccc(C(=O)N2CCCC2(C)c2nc(C)cc(N(C)C)n2)n1 (centres undefined) — lower, -7.56%
- Cc1nc(CC(=O)NCCN2CCC(c3ccccc3C)C2)cs1 (centres undefined) — lower, -40%
- CC(C)N1CCC(Cn2cc(C(N)=O)cn2)CC1 — higher, 6.39%
- CSc1nc(N)c2c(n1)N=C1COC(=O)C1C2c1cccc(Cl)c1 (centres undefined) — higher, 37.5%
- O=C(NCCSc1cnn[nH]1)c1c[nH]nc1C1CCCCC1 — lower, -5.03%
- CCS(=O)(=O)N1C[C@H]2CN(Cc3cccc(F)c3)C(=O)[C@H]2C1 — lower, 0.442%
- CCc1nc(N)nc(N2CCCC3(CN(C)C(=O)O3)C2)c1C (centres undefined) — lower, -138%
- CCN1CCCN(S(=O)(=O)c2cc3ccccc3o2)CC1 — higher, 3.53%
- CC(C)c1nsc(N2CCOCC2)n1 — lower, -11%
- CCC(C)S(=O)(=O)N(Cc1ccco1)Cc1ccccc1O (centres undefined) — higher, 9.99%
- Cc1ccc(C2(CN3CCN(Cc4cn(C)nc4C)CC3)CC2)cc1 — lower, 1.74%
- CN(C)[C@@H]1CO[C@H](CNC(=O)CC(C)(C)C)[C@H]1O — lower, -10.8%
- c1cn(CC2CC2)c(C2CCN(CCC3CCOC3)CC2)n1 (centres undefined) — lower, -8.64%
- CO[C@H]1CCN(S(=O)(=O)c2cccs2)[C@H]1Cc1cccnc1 — lower, -75.5%
- Cc1nc(N2CCCC2)nc(N2CCC(O)(C(=O)O)CC2)c1C — lower, -5.62%
- COc1ccc(CNc2ncc(-c3cc(C)no3)c(C(C)C)n2)cc1 — lower, 2.73%
